Active and inactive are the calls of the source. No cut-off for these calls is given here.
Assays:
[1] = biological target: T1, Peroxisome proliferator-activated receptor delta (Mus musculus, UniProt P35396); assay: Inverse agonist activity at PPARbeta/delta in mouse C2C12 cells assessed as inhibition of Angptl4 expression after 24 hrs by RT-qPCR analysis; assay type: functional, cell-based
T1 sequence (P35396 whole entry): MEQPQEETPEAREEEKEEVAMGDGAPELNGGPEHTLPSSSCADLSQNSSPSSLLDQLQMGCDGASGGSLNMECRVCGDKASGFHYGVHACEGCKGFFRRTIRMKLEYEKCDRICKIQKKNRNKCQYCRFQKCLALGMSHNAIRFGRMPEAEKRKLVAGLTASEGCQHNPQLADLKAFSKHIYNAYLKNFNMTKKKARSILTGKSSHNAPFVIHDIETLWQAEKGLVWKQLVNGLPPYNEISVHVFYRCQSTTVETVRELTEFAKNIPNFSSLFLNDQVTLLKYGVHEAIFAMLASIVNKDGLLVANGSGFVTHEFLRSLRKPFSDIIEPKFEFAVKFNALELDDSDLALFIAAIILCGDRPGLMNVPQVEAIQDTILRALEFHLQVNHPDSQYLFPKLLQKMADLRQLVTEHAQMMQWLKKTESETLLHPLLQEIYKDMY

[2] = biological target: T2, Peroxisome proliferator-activated receptor gamma (Homo sapiens) (UniProt P37231); assay: Displacement of fluormone Pan-PPAR Green from PPARgamma at 100 to 1000 nM after 60 mins by TR-FRET assay
T2 sequence (whole entry): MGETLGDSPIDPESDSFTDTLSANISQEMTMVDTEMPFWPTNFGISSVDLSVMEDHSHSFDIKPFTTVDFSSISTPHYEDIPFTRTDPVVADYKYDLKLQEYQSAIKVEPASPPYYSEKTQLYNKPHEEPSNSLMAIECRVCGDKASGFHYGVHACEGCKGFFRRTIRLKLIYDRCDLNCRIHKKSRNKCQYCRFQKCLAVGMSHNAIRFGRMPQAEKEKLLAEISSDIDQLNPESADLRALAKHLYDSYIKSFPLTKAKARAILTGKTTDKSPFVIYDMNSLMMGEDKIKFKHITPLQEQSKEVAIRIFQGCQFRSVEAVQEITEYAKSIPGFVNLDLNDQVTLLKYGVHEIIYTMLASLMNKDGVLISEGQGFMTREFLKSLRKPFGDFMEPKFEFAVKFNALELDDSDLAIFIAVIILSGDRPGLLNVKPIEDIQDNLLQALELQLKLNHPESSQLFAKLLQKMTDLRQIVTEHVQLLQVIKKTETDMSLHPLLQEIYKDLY

[3] = biological target: T3, Peroxisome proliferator-activated receptor delta (Mus musculus) (UniProt P35396); assay: Displacement of fluormone Pan-PPAR Green from mouse recombinant GST-tagged PPARbeta/delta LBD after 60 mins by TR-FRET assay
T3 sequence (whole entry): T1 sequence (P35396 whole entry)

[4] = Drug uptake in CD1 mouse blood at 5 mg/kg, po up to 30 mins
[5] = biological target: T3, Peroxisome proliferator-activated receptor delta (Mus musculus); assay: Inverse agonist activity at GST-tagged recombinant mouse PPARbeta/delta assessed as increase in corepressor peptide SMRT-ID2 interaction after 60 mins by TR-FRET assay; assay type: functional
Outline: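 LanthaScreen TR-FRET coregulator assay: recombinant GST-PPARβ/δ LBD, labelled by a terbium-coupled anti-GST antibody, was incubated with fluorescein-labelled SMRT-ID2 corepressor peptide and compound. Signal is the 520/495 nm emission ratio, as triplicate averages ± SD, with t test against untreated sample.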

[6] = Half life in CD1 mouse at 5 mg/kg, po; assay type: ADME, organism-based; set-up: dose 5 mg/kg, route oral; settings: in vivo
Outline: (§1)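 Male CD-1 mice dosed iv by tail vein (1 mg/kg) or po by gastric gavage (5 mg/kg). Vehicle was DMSO/Solutol HS 15/PBS pH 7.4 (5/5/90, v/v/v). Blood was taken at eight time points from 10 min to 12 h, by parallel sampling of three mice per point. Plasma was acetonitrile-precipitated and analysed by HPLC-MS/MS, and basic PK parameters were derived.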

[7] = Oral bioavailability in CD1 mouse at 5 mg/kg; assay type: ADME, organism-based; settings: in vivo; outline: as §1
[8] = biological target: T3, Peroxisome proliferator-activated receptor delta (Mus musculus); settings: 1 uM
[9] = test system: Mus musculus; assay: AUC (infinity) in CD1 mouse at 5 mg/kg, po; assay type: ADME, organism-based, Plasma; set-up: time infinity, dose 5 mg/kg, route oral; settings: in vivo; outline: as §1
[10] = test system: Macrophage; assay: Inhibition of Angptl expression in mouse Ppard-knock out macrophages at 1 uM after 6 hrs by RT-qPCR analysis; assay type: functional, cell-based
Outline: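 Macrophages from Ppard null and wild-type mice were treated with compound (1 μM), agonist L165,041 (500 nM) or DMSO solvent for 6 h. Angptl4 mRNA was measured by RT-qPCR with L27 as the normalizer.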

[11] = Cmax in CD1 mouse at 5 mg/kg, po; assay type: ADME, organism-based; set-up: dose 5 mg/kg, route oral; settings: in vivo; outline: as §1

Row | Structure (SMILES) | IC50 [1] [µM] | Activity [2] | Activity [3] | concentration at 0.5 h [4] [ng/mL] | Activity [5] | half-life [6] [h] | bioavailability [7] [%] | inhibition [8] | AUC [9] [ng·h/mL] | inhibition [10] | Cmax [11] [ng/mL]
1 | CN(C)c1ccc(/C=C(\C#N)c2ccccc2Cl)cc1 | 0.052 | inactive | Active | ≤ 6 | Active |  |  |  |  |  | 
2 | CN1CCN(c2ccc(/C=C(\C#N)c3ccccc3Br)cc2)CC1 | 0.0095 | inactive |  |  | Active | 10.6 | 72 | Active | 137 | inactive | 94

— ChEMBL document CHEMBL2029317, “(Z)-2-(2-bromophenyl)-3-{[4-(1-methyl-piperazine)amino]phenyl}acrylonitrile (DG172): an orally bioavailable PPARβ/δ-selective ligand with inverse agonistic properties” (J Med Chem, 2012)
